Assay results published in BindingDB's records for doi:10.1021/jm001079l (Umr 8525 Cnrs - Universit&#233, 2001).

The compounds below were run against Trypanothione reductase (Trypanosoma cruzi, UniProt P28593) (assay: Inhibitory activity against Trypanosoma cruzi trypanothione disulfide reductase, assay in presence of 57 uM T(S)2.).
How it was run: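 Assay contained 250 µM NADPH, 57 µM T(S)₂, inhibitor at 0.3–50 µM and 1% DMSO final. Started with enzyme; NADPH loss followed at 340 nm. IC50 in duplicate.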

Sequence of Trypanothione reductase (P28593 whole entry): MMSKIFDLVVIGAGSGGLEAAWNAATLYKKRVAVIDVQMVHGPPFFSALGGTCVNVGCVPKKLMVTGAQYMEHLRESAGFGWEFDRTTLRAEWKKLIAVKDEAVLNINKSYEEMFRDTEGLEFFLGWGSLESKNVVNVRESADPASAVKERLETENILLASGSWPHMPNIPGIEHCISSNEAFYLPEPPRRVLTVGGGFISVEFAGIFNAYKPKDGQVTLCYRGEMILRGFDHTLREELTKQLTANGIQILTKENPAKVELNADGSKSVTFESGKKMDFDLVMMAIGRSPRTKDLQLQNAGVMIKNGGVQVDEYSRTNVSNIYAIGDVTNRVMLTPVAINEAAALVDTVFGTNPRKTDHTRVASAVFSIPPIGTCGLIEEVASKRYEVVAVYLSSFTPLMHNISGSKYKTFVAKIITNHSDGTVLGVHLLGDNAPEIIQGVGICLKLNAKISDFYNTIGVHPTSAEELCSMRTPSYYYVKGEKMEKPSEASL

IC50 [µM] | Compound
> 57 | Cc1c(N=CCCN2CCN(C)CC2)c(O)c2ccccc2c1O [2-Methyl-3-[3-(4-methyl-piperazin-1-yl)-propylamino]-[1,4]naphthoquinone]
> 57 | Cc1c(N=CCCC=Nc2c(C)c(O)c3ccccc3c2O)c(O)c2ccccc2c1O [2-methyl-3-[4-(3-methyl-1,4-dioxo-1,4-dihydro-2-naphthalenylamino)butylamino]-1,4-dihydro-1,4-naphthalenedione]
2.9 | Cc1c(C=CC(=O)NCCCCNCCCNC(=O)C=Cc2c(C)c(O)c3cccc(O)c3c2O)c(O)c2c(O)cccc2c1O [3-(8-Hydroxy-3-methyl-1,4-dioxo-1,4-dihydro-naphthalen-2-yl)-N-(4-{3-[3-(8-hydroxy-3-methyl-1,4-dioxo-1,4-dihydro-naphthalen-2-yl)-propionylamino]-propylamino}-butyl)-propionamide]
> 50 | CN1CCN(CCCNC(=O)C=Cc2c(CCC(=O)NCCCN3CCN(C)CC3)c(O)c3cccc(O)c3c2O)CC1 [3-(8-Hydroxy-3-{2-[3-(4-methyl-piperazin-1-yl)-propylcarbamoyl]-ethyl}-1,4-dioxo-1,4-dihydro-naphthalen-2-yl)-N-[3-(4-methyl-piperazin-1-yl)-propyl]-propionamide]
11 | Cc1c(C=CCC(=O)NCCCNCCCNC(=O)CC=Cc2c(C)c(O)c3ccccc3c2O)c(O)c2ccccc2c1O [4-(3-Methyl-1,4-dioxo-1,4-dihydro-naphthalen-2-yl)-N-(3-{3-[4-(3-methyl-1,4-dioxo-1,4-dihydro-naphthalen-2-yl)-butyrylamino]-propylamino}-propyl)-butyramide]
11 | CN1CCN(CCCNC(=O)CC=Cc2c(CCCC(=O)NCCCN3CCN(C)CC3)c(O)c3cccc(O)c3c2O)CC1 [4-(5-Hydroxy-3-{3-[3-(4-methyl-piperazin-1-yl)-propylcarbamoyl]-propyl}-1,4-dioxo-1,4-dihydro-naphthalen-2-yl)-N-[3-(4-methyl-piperazin-1-yl)-propyl]-butyramide]
2.3 | Cc1c(C=CCC(=O)NCCCN2CCN(CCCNC(=O)CC=Cc3c(C)c(O)c4cccc(O)c4c3O)CC2)c(O)c2c(O)cccc2c1O [4-(8-Hydroxy-3-methyl-1,4-dioxo-1,4-dihydro-naphthalen-2-yl)-N-[3-(4-{3-[4-(8-hydroxy-3-methyl-1,4-dioxo-1,4-dihydro-naphthalen-2-yl)-butyrylamino]-propyl}-piperazin-1-yl)-propyl]-butyramide]
> 50 | Cc1c(C=CCC(=O)O)c(O)c2c(O)cccc2c1O [4-(8-Hydroxy-3-methyl-1,4-dioxo-1,4-dihydro-naphthalen-2-yl)-butyric acid]
> 57 | Cc1c(N=CCCN2CCN(C)CC2)c(O)c2c(O)cccc2c1O [5-Hydroxy-2-methyl-3-[3-(4-methyl-piperazin-1-yl)-propylamino]-[1,4]naphthoquinone]
> 25 | Cc1c(C=CCNC(=O)OC(C)(C)C)c(O)c2c(O)cccc2c1O [[3-(8-Hydroxy-3-methyl-1,4-dioxo-1,4-dihydro-naphthalen-2-yl)-propyl]-carbamic acid tert-butyl ester]

The remaining lines, values behind:

Compound | IC50 [µM]
Cc1c(N=CCCNCCCCNCCCN)c(O)c2c(O)cccc2c1O | 28
Cc1c(N=CCCCN)c(O)c2ccccc2c1O [2-(4-Amino-butylamino)-3-methyl-[1,4]naphthoquinone] | > 57
Cc1c(N=CCCNCCCCNCCCN)c(O)c2ccccc2c1O [2-{3-[4-(3-Amino-propylamino)-butylamino]-propylamino}-3-methyl-[1,4]naphthoquinone] | 28
Cc1c(N=CCCCN)c(O)c2c(O)cccc2c1O [3-(4-Amino-butylamino)-5-hydroxy-2-methyl-[1,4]naphthoquinone] | > 57
Cc1c(C=CC(=O)O)c(O)c2c(O)cccc2c1O [3-(8-Hydroxy-3-methyl-1,4-dioxo-1,4-dihydro-naphthalen-2-yl)-propionic acid] | > 50
O=C(O)CCCC=Cc1c(CCCCCC(=O)O)c(O)c2ccccc2c1O [6-[3-(5-Carboxy-pentyl)-1,4-dioxo-1,4-dihydro-naphthalen-2-yl]-hexanoic acid] | > 50
Cc1c(CC=NC(=O)OC(C)(C)C)c(O)c2ccccc2c1O [[2-(3-Methyl-1,4-dioxo-1,4-dihydro-naphthalen-2-yl)-ethyl]-carbamic acid tert-butyl ester] | > 50
Cc1c(CC=NC(=O)OC(C)(C)C)c(O)c2c(O)cccc2c1O [[2-(8-Hydroxy-3-methyl-1,4-dioxo-1,4-dihydro-naphthalen-2-yl)-ethyl]-carbamic acid tert-butyl ester] | > 25
